Two molecules from publication PMC8418994 (Structure (London, England : 1993), 2021) can be followed below.

Assay [1] relates to [Y473E]-PPARγ LBD. Description: Isothermal titration calorimetry. The class given is binding, human. Particulars: ITC at 25°C; Figure S7; in words. The procedure, abridged:
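Human PPARγ LBD Y473E mutant (residues 203–477), expressed His-tagged in E. coli BL21(DE3), purified by Ni-NTA and gel filtration. Protein at 30 μM in the cell; test compound at 300 μM in the syringe. Both in 20 mM potassium phosphate pH 7.4, 50 mM KCl, 5 mM TCEP, 0.5 mM EDTA, 0.17% DMSO. A 0.4 μL pre-injection, then nineteen 2 μL injections at 25°C, stirring 1200 rpm.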
Background: Isothermal titration calorimetry measures the heat released or taken up as one component is titrated into another.

Assay [2] relates to [Y473E]-PPARγ LBD. Briefly: TR-FRET coregulator interaction assay. The class given is biochemical, human. On the technique in general: TR-FRET usually uses a lanthanide donor and a delayed reading to cut background.
Another assay has as its target T1, PPARγ LBD (Homo sapiens, UniProt P37231).
T1 sequence (P37231 203-477 isoform P37231-2): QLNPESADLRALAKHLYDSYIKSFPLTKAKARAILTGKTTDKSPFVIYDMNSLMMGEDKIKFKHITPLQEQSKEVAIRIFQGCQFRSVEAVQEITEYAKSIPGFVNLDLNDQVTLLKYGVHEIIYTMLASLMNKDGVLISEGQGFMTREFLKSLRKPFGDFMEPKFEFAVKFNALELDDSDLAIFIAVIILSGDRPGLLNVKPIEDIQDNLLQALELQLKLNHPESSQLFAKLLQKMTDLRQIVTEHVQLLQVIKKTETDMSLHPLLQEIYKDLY
Briefly: TR-FRET fluorescent tracer ligand displacement assay. The assay is classed as binding.

Where only a bound is given, the exact number is not on record here.

Regarding `CN(CCOc1ccc(C[C@H](Nc2ccccc2C(=O)c2ccccc2)C(=O)O)cc1)c1ccccn1` [GW1929], the “binding affinity to [Y473E]-PPARγ LBD” value in assay [Y473E]-PPARγ LBD [1] is given as “reasonably high affinity”. Also, the “concentration-dependent effect on interaction of the TRAP220/MED1 coactivator peptide” value in assay [Y473E]-PPARγ LBD [2] is “essentially no concentration-dependent effect”.

On to `Cc1oc(-c2ccccc2)nc1CCC(=O)c1ccc(CC2SC(=O)NC2=O)cc1` (stereo not drawn) [darglitazone], for which, at PPARγ LBD, the Ki was at most 1 nM.

Usually Ki stands for the dissociation constant of the complex between target and ligand, obtained from inhibition or displacement.
